From ChEMBL document CHEMBL3779767, “Identification of potent and selective MTH1 inhibitors” (Bioorg Med Chem Lett, 2016)
≈ marks a conversion by molar mass, not a printed value. Calls of active or inactive are those of the source. The calls are words filed in the database; no cut-off is given here.

What was measured:
[1] = molecular target: Focal adhesion kinase 1 (Homo sapiens) (UniProt Q05397); assay: Inhibition of partial length human FAK expressed in bacterial system at 1 uM
Outline: (§1)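 Single-point screen within a 97-kinase profiling panel, with the test compound at 1 µM.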

[2] = molecular target: Angiopoietin-1 receptor (Homo sapiens) (UniProt Q02763); assay: Inhibition of partial length human TIE2 expressed in bacterial system at 1 uM
Outline: (§2)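 Single-concentration screen across a panel of 97 kinases, with the test compound at 1 uM.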

[3] = molecular target: Tyrosine-protein kinase ZAP-70 (Homo sapiens) (UniProt P43403); assay: Inhibition of partial length human ZAP70 expressed in mammalian system at 1 uM; outline: as §2
Sequence of Tyrosine-protein kinase ZAP-70 (Homo sapiens) (P43403 whole entry): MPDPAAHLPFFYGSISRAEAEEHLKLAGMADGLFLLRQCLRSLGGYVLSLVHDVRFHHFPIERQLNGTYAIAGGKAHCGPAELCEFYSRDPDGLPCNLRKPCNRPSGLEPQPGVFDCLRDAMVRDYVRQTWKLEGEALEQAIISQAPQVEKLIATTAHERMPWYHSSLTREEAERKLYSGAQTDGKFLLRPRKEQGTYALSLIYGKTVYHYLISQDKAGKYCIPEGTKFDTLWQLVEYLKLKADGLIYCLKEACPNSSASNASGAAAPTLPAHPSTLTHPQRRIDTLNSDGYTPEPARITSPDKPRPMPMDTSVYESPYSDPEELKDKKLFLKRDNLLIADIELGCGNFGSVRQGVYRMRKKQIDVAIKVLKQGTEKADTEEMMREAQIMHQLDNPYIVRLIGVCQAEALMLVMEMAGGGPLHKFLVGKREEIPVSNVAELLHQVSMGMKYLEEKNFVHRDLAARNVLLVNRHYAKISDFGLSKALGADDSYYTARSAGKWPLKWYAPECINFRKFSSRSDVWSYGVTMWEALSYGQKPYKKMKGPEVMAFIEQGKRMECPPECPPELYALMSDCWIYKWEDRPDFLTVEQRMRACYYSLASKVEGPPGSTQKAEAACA

[4] = molecular target: Serine/threonine-protein kinase pim-2 (Homo sapiens) (UniProt Q9P1W9); assay: Inhibition of partial length human PIM2 expressed in bacterial system at 1 uM; outline: as §2
UOK 262 = assay: Antiproliferative activity against human UOK 262 cells assessed as change in phenotypic response up to 50 uM; format: functional, cell-based
[5] = molecular target: High affinity nerve growth factor receptor (Homo sapiens) (UniProt P04629); assay: Inhibition of partial length human TRKA expressed in mammalian system at 1 uM; outline: as §2
HeLa [6] = assay: Antiproliferative activity against human HeLa cells assessed as change in phenotypic response up to 50 uM; format: functional, cell-based
[7] = Solubility of the compound in PBS at pH 7; format: physicochemical
Outline: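 Aqueous solubility was determined in sodium phosphate buffer at pH 7.0.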

[8] = molecular target: Inhibitor of nuclear factor kappa-B kinase subunit alpha (Homo sapiens) (UniProt O15111); assay: Inhibition of partial length human IKKalpha expressed in mammalian system at 1 uM; outline: as §1
NCI-H460 = assay: Antiproliferative activity against human NCI-H460 cells assessed as change in phenotypic response measured after prolonged treatment; format: functional, cell-based
[9] = molecular target: Platelet-derived growth factor receptor beta (Homo sapiens) (UniProt P09619); assay: Inhibition of partial length human PDGFRbeta expressed in bacterial system at 1 uM; outline: as §2
[10] = molecular target: Tyrosine-protein kinase receptor UFO (Homo sapiens) (UniProt P30530); assay: Inhibition of partial length human AXL expressed in bacterial system at 1 uM; outline: as §1
Sequence of Tyrosine-protein kinase receptor UFO (Homo sapiens) (P30530 whole entry): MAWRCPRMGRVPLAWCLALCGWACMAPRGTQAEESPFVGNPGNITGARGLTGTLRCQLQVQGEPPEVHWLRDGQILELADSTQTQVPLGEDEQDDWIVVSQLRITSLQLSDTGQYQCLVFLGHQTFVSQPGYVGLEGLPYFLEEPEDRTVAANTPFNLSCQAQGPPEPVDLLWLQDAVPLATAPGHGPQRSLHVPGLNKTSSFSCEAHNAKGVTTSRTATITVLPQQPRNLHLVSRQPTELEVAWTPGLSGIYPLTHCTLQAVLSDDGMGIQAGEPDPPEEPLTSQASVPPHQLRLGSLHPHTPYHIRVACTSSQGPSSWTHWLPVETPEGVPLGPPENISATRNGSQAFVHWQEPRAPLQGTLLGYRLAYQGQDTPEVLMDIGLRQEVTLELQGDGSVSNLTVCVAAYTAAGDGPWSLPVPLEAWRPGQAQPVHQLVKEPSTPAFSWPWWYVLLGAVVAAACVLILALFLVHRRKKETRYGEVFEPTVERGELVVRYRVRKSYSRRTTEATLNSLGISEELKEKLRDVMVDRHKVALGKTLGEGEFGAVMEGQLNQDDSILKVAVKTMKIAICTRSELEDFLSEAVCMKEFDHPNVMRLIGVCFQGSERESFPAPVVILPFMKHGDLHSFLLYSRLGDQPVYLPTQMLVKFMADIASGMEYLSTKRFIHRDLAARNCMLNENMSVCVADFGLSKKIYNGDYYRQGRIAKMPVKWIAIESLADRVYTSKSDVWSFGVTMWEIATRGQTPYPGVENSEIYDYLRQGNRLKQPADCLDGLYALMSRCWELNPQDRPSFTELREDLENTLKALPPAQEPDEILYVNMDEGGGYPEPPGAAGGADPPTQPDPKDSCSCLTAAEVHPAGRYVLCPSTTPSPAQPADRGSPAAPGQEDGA

HeLa [11] = assay: Antiproliferative activity against human HeLa cells assessed as change in phenotypic response measured after prolonged treatment; format: functional, cell-based
[12] = molecular target: Mitogen-activated protein kinase kinase kinase 9 (Homo sapiens) (UniProt P80192); assay: Inhibition of partial length human MLK1 expressed in bacterial system at 1 uM; outline: as §2
[13] = molecular target: Casein kinase I isoform delta (Homo sapiens) (UniProt P48730); assay: Inhibition of partial length human CSNK1D expressed in bacterial system at 1 uM; outline: as §1
Sequence of Casein kinase I isoform delta (Homo sapiens) (P48730 whole entry, looked up, canonical isoform): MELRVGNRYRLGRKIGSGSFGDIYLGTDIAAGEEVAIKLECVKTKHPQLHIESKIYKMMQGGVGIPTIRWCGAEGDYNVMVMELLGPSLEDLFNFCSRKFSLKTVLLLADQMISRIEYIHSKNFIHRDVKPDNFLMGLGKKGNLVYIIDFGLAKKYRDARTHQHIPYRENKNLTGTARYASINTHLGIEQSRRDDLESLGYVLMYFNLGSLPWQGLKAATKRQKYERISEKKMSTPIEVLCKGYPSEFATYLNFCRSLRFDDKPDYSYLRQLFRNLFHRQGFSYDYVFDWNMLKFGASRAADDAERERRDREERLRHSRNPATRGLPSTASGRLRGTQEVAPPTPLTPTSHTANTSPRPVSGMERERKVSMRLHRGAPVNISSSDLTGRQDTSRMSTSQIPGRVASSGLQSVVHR

[14] = molecular target: Serine/threonine-protein kinase PLK1 (Homo sapiens) (UniProt P53350); assay: Inhibition of partial length human PLK1 expressed in mammalian system at 1 uM; outline: as §2
[15] = molecular target: RAC-alpha serine/threonine-protein kinase (Homo sapiens) (UniProt P31749); assay: Inhibition of partial length human AKT1 expressed in bacterial system at 1 uM; outline: as §1
Sequence of RAC-alpha serine/threonine-protein kinase (Homo sapiens) (P31749 whole entry): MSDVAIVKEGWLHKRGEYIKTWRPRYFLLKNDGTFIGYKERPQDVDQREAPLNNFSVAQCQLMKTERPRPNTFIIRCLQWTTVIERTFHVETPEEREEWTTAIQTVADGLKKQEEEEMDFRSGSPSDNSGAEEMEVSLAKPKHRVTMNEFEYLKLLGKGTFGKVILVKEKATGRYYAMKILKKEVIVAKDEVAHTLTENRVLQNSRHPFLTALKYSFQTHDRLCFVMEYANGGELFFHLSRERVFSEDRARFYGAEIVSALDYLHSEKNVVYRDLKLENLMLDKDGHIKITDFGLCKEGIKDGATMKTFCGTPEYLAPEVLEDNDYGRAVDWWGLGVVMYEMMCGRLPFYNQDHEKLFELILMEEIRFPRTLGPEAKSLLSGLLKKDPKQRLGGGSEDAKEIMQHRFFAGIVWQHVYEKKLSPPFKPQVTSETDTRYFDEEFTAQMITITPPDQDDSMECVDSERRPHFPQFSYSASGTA

[16] = Half life in human liver microsomes; format: ADME
Outline: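 Incubated with human or mouse liver microsomes; the read-out was intrinsic clearance alongside half-life, given in hours.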

[17] = molecular target: MAP kinase-interacting serine/threonine-protein kinase 1 (Homo sapiens) (UniProt Q9BUB5); assay: Inhibition of partial length human MKNK1 expressed in mammalian system at 1 uM; outline: as §2
[18] = molecular target: Dual specificity mitogen-activated protein kinase kinase 1 (Homo sapiens) (UniProt Q02750); assay: Inhibition of partial length human MEK1 expressed in mammalian system at 1 uM; outline: as §1
MDA-MB-231 = assay: Antiproliferative activity against human MDA-MB-231 cells assessed as change in phenotypic response up to 50 uM; format: functional, cell-based
[19] = molecular target: Ephrin type-A receptor 2 (Homo sapiens) (UniProt P29317); assay: Inhibition of partial length human EPHA2 expressed in bacterial system at 1 uM; outline: as §1
[20] = molecular target: Serine/threonine-protein kinase ULK2 (Homo sapiens) (UniProt Q8IYT8); assay: Inhibition of partial length human ULK2 expressed in mammalian system at 1 uM; outline: as §2
[21] = molecular target: Serine/threonine-protein kinase DCLK1 (Homo sapiens) (UniProt O15075); assay: Inhibition of partial length human DCAMKL1 expressed in mammalian system at 1 uM; outline: as §1
[22] = molecular target: Cyclin-dependent kinase 16 (Homo sapiens) (UniProt Q00536); assay: Inhibition of partial length human PCTK1 expressed in mammalian system at 1 uM; outline: as §2
Sequence of Cyclin-dependent kinase 16 (Homo sapiens) (Q00536 whole entry): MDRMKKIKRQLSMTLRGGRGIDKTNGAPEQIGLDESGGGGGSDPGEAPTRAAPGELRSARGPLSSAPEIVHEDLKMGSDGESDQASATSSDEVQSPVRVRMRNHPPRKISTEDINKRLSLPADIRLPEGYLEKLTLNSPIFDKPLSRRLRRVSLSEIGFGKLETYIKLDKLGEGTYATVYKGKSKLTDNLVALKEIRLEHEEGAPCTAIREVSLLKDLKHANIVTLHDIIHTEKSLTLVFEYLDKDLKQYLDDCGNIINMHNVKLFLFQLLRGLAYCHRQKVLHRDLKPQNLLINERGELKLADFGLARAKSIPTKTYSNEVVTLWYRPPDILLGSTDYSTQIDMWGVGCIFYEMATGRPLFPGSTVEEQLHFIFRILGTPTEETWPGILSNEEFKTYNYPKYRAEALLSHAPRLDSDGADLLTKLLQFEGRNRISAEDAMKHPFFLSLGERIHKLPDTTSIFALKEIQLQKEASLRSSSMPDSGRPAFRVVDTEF

[23] = molecular target: Mast/stem cell growth factor receptor Kit (Homo sapiens) (UniProt P10721); assay: Inhibition of partial length human KIT expressed in bacterial system at 1 uM
Sequence of Mast/stem cell growth factor receptor Kit (Homo sapiens) (P10721 whole entry): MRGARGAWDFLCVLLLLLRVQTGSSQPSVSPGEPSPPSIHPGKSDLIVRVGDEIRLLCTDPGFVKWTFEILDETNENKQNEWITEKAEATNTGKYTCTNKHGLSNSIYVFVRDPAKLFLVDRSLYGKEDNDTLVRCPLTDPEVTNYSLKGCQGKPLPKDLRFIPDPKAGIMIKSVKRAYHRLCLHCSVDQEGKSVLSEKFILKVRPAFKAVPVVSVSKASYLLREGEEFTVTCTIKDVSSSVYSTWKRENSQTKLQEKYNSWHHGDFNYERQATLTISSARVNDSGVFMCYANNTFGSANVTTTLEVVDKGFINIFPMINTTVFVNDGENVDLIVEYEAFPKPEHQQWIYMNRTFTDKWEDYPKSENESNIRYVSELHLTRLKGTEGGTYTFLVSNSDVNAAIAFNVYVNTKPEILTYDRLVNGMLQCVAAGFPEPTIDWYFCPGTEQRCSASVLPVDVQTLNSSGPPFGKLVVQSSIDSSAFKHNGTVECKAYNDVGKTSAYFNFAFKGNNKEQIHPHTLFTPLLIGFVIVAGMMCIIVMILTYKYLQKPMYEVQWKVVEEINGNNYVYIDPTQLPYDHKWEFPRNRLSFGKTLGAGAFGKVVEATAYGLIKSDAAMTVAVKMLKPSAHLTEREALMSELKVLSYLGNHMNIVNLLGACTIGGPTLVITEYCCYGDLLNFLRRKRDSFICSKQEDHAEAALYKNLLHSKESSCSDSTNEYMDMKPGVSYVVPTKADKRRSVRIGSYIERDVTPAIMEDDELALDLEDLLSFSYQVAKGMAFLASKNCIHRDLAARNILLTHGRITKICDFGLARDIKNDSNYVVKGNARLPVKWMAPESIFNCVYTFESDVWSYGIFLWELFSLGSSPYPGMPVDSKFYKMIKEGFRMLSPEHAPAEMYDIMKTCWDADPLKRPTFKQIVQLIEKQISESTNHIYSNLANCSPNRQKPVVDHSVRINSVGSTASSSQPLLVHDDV
Outline: (§3)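 Single-concentration screen at 1 µM test concentration, run as part of a commercial binding/activity profiling panel covering 97 kinases.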

[24] = molecular target: Ribosomal protein S6 kinase alpha-2 (Homo sapiens) (UniProt Q15349); assay: Inhibition of N-terminal partial length human RSK2 kinase domain 1 expressed in mammalian system at 1 uM; outline: as §1
[25] = molecular target: Receptor-type tyrosine-protein kinase FLT3 (Homo sapiens) (UniProt P36888); assay: Inhibition of partial length human FLT3 expressed in bacterial system at 1 uM; outline: as §1
NCI-H358 = assay: Antiproliferative activity against human NCI-H358 cells assessed as change in phenotypic response measured after prolonged treatment; format: functional, cell-based
[26] = Permeability across MDCK cells; format: ADME, cell-based, Canis lupus familiaris; settings: dog, read-out: permeability
Outline: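 Measured across a confluent MDCK cell monolayer; apparent permeability is reported together with the efflux ratio.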

[27] = molecular target: ALK tyrosine kinase receptor (Homo sapiens) (UniProt Q9UM73); assay: Inhibition of partial length human ALK expressed in mammalian system at 1 uM; outline: as §1
[28] = molecular target: Serine/threonine-protein kinase PAK 2 (Homo sapiens) (UniProt Q13177); assay: Inhibition of partial length human PAK2 expressed in bacterial system at 1 uM; outline: as §2
[29] = molecular target: Insulin-like growth factor 1 receptor (Homo sapiens) (UniProt P08069); assay: Inhibition of partial length human IGF1R expressed in bacterial system at 1 uM; outline: as §1
[30] = molecular target: Serine/threonine-protein kinase PAK 4 (Homo sapiens) (UniProt O96013); assay: Inhibition of partial length human PAK4 expressed in bacterial system at 1 uM; outline: as §2
[31] = molecular target: Testis-specific serine/threonine-protein kinase 1 (Homo sapiens) (UniProt Q9BXA7); assay: Inhibition of partial length human TSSK1B expressed in bacterial system at 1 uM; outline: as §2
[32] = molecular target: Tyrosine-protein kinase BTK (Homo sapiens) (UniProt Q06187); assay: Inhibition of partial length human BTK expressed in mammalian system at 1 uM; outline: as §1
[33] = molecular target: Mitogen-activated protein kinase 8 (Homo sapiens) (UniProt P45983); assay: Inhibition of partial length human JNK1 expressed in mammalian system at 1 uM; outline: as §1
SAOS-2 = assay: Antiproliferative activity against human Saos2 cells assessed as change in phenotypic response up to 50 uM; format: functional, cell-based
[34] = test system: Mast/stem cell growth factor receptor Kit (Homo sapiens), P10721 [V559D,T670I]; assay: Inhibition of partial length human KIT V559D/T670I double mutant expressed in bacterial system at 1 uM; outline: as §3
Sequence of Mast/stem cell growth factor receptor Kit (Homo sapiens), P10721 [V559D,T670I] (P10721 whole entry V559D/T670I): as the sequence (P10721 whole entry) above, with V559D, T670I counted along it

[35] = molecular target: Proto-oncogene tyrosine-protein kinase receptor Ret (Homo sapiens) (UniProt P07949); assay: Inhibition of partial length human RET expressed in bacterial system at 1 uM; outline: as §2

Sequence of Focal adhesion kinase 1 (Homo sapiens) (Q05397 2-1052 limits assumed): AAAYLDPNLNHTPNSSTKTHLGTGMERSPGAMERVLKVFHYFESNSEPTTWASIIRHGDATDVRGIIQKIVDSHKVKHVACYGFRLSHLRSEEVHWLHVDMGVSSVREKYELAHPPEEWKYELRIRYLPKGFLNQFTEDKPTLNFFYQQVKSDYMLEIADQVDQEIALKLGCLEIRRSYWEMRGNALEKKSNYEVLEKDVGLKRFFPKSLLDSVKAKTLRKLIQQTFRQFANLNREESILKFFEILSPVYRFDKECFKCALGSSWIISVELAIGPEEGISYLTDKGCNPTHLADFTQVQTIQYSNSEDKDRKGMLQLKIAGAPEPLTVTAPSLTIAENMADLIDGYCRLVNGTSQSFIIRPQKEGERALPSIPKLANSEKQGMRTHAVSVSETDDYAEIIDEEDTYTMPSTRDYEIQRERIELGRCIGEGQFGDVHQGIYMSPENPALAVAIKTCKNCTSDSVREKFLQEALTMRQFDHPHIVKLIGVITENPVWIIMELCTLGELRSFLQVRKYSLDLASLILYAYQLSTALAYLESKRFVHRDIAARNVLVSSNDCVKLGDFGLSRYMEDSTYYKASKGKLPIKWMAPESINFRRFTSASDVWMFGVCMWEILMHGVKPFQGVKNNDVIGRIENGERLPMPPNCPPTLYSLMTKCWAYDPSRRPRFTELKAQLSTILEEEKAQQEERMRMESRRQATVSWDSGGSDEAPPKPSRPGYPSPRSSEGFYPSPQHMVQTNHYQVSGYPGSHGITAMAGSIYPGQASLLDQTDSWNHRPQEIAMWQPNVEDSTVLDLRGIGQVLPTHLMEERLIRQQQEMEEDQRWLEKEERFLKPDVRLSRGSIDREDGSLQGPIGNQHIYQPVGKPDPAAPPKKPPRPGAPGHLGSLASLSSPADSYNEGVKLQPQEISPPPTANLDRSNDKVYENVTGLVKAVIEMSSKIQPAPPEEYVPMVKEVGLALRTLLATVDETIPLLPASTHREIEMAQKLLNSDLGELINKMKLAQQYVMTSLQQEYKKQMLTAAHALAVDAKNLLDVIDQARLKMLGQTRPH

Question: Which inhibition [1] does the source give for Cc1cnc(N)nc1OCC(C)(C)CO here?
Answer: Its inhibition is “inactive”.

Question: What about the inhibition [2] of the same compound?
Answer: The inhibition was “inactive”.

Question: What about the inhibition [3] of the same compound?
Answer: Its inhibition is “inactive”.

Question: And the inhibition [4]?
Answer: Its inhibition is “inactive”.

Question: And the Activity (UOK 262)?
Answer: The Activity was “inactive”.

Question: And the inhibition [5]?
Answer: Its inhibition is “inactive”.

Question: What about the Activity (HeLa [6]) of the same compound?
Answer: The Activity was “inactive”.

Question: And the solubility [7]?
Answer: Its solubility is 75.6 µM (≈ 16 µg/mL).

Question: And the inhibition [8]?
Answer: Its inhibition is “inactive”.

Question: What about the Activity (NCI-H460) of the same compound?
Answer: The Activity was “inactive”.

Question: And the inhibition [9]?
Answer: Its inhibition is “inactive”.

Question: And the inhibition [10]?
Answer: The inhibition was “inactive”.

Question: What about the Activity (HeLa [11]) of the same compound?
Answer: Its Activity is “inactive”.

Question: And the inhibition [12]?
Answer: The inhibition was “inactive”.

Question: What about the inhibition [13] of the same compound?
Answer: The inhibition was “inactive”.

Question: And the inhibition [14]?
Answer: Its inhibition is “inactive”.

Question: And the inhibition [15]?
Answer: Its inhibition is “inactive”.

Question: What about the half-life [16] of the same compound?
Answer: Its half-life is 5.5 h.

Question: What about the inhibition [17] of the same compound?
Answer: The inhibition was “inactive”.

Question: What about the inhibition [18] of the same compound?
Answer: Its inhibition is “inactive”.

Question: What about the Activity (MDA-MB-231) of the same compound?
Answer: The Activity was “inactive”.

Question: What about the inhibition [19] of the same compound?
Answer: Its inhibition is “inactive”.

Question: And the inhibition [20]?
Answer: Its inhibition is “inactive”.

Question: And the inhibition [21]?
Answer: Its inhibition is “inactive”.

Question: What about the inhibition [22] of the same compound?
Answer: The inhibition was “inactive”.

Question: What about the inhibition [23] of the same compound?
Answer: The inhibition was “inactive”.

Question: And the inhibition [24]?
Answer: The inhibition was “inactive”.

Question: And the inhibition [25]?
Answer: Its inhibition is “inactive”.

Question: What about the Activity (NCI-H358) of the same compound?
Answer: The Activity was “inactive”.

Question: What about the Papp [26] of the same compound?
Answer: The Papp was 32 ×10⁻⁶ cm/s.

Question: What about the inhibition [27] of the same compound?
Answer: Its inhibition is “inactive”.

Question: And the inhibition [28]?
Answer: Its inhibition is “inactive”.

Question: What about the inhibition [29] of the same compound?
Answer: Its inhibition is “inactive”.

Question: And the inhibition [30]?
Answer: Its inhibition is “inactive”.

Question: What about the inhibition [31] of the same compound?
Answer: Its inhibition is “inactive”.

Question: What about the inhibition [32] of the same compound?
Answer: Its inhibition is “inactive”.

Question: What about the inhibition [33] of the same compound?
Answer: The inhibition was “inactive”.

Question: And the Activity (SAOS-2)?
Answer: The Activity was “inactive”.

Question: And the inhibition [34]?
Answer: Its inhibition is “inactive”.

Question: And the inhibition [35]?
Answer: The inhibition was “inactive”.
